Values after ≈ are worked out from the molar mass of the structure shown.
How the values were obtained:
[1] = test system: cotton pellet induced granuloma; assay: Cotton pellets induced granuloma assay; assay type: in vivo; conditions: rat, 100 mg kg^−1 p.o. for 8 d, mean ± SEM
How it was run: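 Two sterile 10 mg cotton pellets implanted ventrally in rats, six per group. […] On day 9 rats were killed under excess ether. Pellets were freed of tissue and weighed wet, then dried at 55 °C for 6 h or to constant weight. Granuloma equals dry weight minus cotton weight. Mean ± SEM.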

Bacillus subtillis = assay: In vitro antibacterial MIC determination; assay type: cell-based
How it was run: (§1)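 Bacteria grown on nutrient agar, subcultured to log phase in nutrient broth, then diluted in sterile saline to about 10^5–10^6 CFU mL−1. Test compounds diluted in acetone, DMSO or diethyl ether (ether preferred). Saturated disks placed on spread-plated inoculum and incubated at 37 °C for 24 h. MIC determined across different compound concentrations, with streptomycin as standard.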

Aspergillus flavus = assay: In vitro antifungal MIC, poison plate technique; assay type: cell-based
RAW 264.7 cells [2] = assay: MTT assay, LPS-induced inflammation in RAW 264.7; assay type: cell-based, murine; conditions: RAW 264.7, pre-treatment 100 μM and 200 μM, then LPS; Fig. 4
How it was run: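 Mouse RAW 264.7 macrophages kept in high-glucose DMEM with 10% heat-inactivated FBS and 1% penicillin–streptomycin at 37 °C, 5% CO2. Cells seeded at 5 × 10^5 cells per mL, pretreated 1 h with test compound (100 or 200 μM), then stimulated with […] for 24 h. Medium replaced; 0.5 mg mL−1 MTT for 3 h; formazan dissolved in DMSO; OD read at 540 nm. Percent inflammation derived by subtracting percent viability relative to control.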

Rhizopus arrhizus = assay: In vitro antifungal MIC, poison plate technique; assay type: cell-based
RAW 264.7 cells [3] = assay: Nitrite; assay type: cell-based, murine; conditions: RAW 264.7, 100 μM and 200 μM pre-treatment; Fig. 5
How it was run: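 RAW 264.7 cells (1 × 10^6) seeded in flasks and left to adhere overnight. Pretreated 1 h with test compound (100 or 200 μM), then 100 μM LPS for 24 h at 37 °C, 5% CO2. Supernatant mixed with an equal volume of Griess reagent (0.1% naphthylethylenediamine and 1% sulfanilamide, 1:1, in 5% phosphoric acid) for 10 min in the dark at room temperature; A540 read. Nitrite quantified from a NaNO2 standard curve (0.1–6.25 μM), expressed as μmol NO2−/mg protein. Triplicates.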

Escherichia coli = assay: In vitro antibacterial MIC determination; assay type: cell-based
How it was run: as §1

COX-2 = molecular target: T1, COX-2 (Ovis aries, UniProt P79208); assay: Colorimetric COX; assay type: biochemical, ovine; conditions: read-out: % inhibition of COX, COX-2
T1 sequence (P79208 17-603): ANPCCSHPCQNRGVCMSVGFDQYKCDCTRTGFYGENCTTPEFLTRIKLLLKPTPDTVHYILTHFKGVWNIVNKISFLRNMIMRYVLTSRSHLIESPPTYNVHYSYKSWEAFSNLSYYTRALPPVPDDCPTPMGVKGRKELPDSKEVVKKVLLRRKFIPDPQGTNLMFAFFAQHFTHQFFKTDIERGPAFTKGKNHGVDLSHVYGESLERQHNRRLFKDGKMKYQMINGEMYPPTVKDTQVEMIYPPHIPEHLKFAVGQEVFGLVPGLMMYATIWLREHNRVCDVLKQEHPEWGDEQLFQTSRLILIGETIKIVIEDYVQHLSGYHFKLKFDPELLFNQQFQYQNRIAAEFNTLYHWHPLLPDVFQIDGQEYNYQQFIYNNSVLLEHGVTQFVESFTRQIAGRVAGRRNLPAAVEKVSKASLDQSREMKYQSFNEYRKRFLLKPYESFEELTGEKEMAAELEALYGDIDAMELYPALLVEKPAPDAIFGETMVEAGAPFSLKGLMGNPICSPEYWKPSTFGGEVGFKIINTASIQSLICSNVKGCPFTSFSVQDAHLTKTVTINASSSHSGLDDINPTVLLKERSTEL

Pseudomonas aeruginosa = assay: In vitro antibacterial MIC determination; assay type: cell-based
How it was run: as §1

COX-1 = molecular target: T2, COX-1 (Ovis aries, UniProt P05979); assay: Colorimetric COX; assay type: biochemical, ovine; conditions: read-out: % inhibition of COX, COX-1
T2 sequence (P05979 25-600): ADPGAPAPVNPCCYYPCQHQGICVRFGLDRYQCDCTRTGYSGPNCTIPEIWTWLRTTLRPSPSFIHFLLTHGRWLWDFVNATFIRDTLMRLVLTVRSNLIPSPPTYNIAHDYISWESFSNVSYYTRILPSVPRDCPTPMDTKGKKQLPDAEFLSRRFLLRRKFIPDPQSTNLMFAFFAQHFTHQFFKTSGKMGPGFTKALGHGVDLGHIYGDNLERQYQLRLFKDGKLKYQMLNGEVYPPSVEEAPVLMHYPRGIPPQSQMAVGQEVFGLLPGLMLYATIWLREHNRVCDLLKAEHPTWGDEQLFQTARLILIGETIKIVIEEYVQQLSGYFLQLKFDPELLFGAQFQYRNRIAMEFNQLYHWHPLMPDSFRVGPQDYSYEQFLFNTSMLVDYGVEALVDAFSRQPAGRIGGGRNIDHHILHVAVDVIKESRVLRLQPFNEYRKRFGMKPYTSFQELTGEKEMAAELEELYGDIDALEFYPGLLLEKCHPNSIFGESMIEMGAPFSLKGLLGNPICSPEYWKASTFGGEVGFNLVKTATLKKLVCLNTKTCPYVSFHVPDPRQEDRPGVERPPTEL

Staphylococcus aureus = assay: In vitro antibacterial MIC determination; assay type: cell-based
How it was run: as §1

[4] = test system: carrageenan-induced paw edema; assay: Carrageenan induced hind paw edema assay; assay type: in vivo; conditions: rat, 100 mg kg^−1 p.o., mean ± SEM
How it was run: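 Rats, six per group, acclimatized one week (25 ± 2 °C, 12 h light/dark, standard pellets, water ad libitum). […] Paw volume measured by plethysmometer displacement to the lateral malleolus at 1, 3 and 6 h. Mean ± SEM.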

Aspergillus niger = assay: In vitro antifungal MIC, poison plate technique; assay type: cell-based

SMILES | Weight, Dry (cotton pellet) [1] [mg] | Weight, Wet (cotton pellet) [1] [mg] | MIC (Bacillus subtillis) [µg/mL] | MIC (Aspergillus flavus) [µg/mL] | anti-inflammatory activity against LPS induced cell death / inflammation (MTT) (RAW 264.7 cells [2]) | MIC (Rhizopus arrhizus) [µg/mL] | inhibition of LPS-induced NO production (RAW 264.7 cells [3]) | MIC (Escherichia coli) [µg/mL] | inhibition at 100 µM (COX-2) [%] | inhibition at 200 µM (COX-2) [%] | MIC (Pseudomonas aeruginosa) [µg/mL] | inhibition at 100 µM (COX-1) [%] | inhibition at 200 µM (COX-1) [%] | MIC (Staphylococcus aureus) [µg/mL] | Paw volume ([4]; 1 h after carrageenan) [mL] | Paw volume ([4]; 3 h after carrageenan) [mL] | Paw volume ([4]; 6 h after carrageenan) [mL] | MIC (Aspergillus niger) [µg/mL]
O=S(=O)(NC[C@@H](O)[C@@H]1CCc2cc(F)ccc2O1)c1cccs1 [Compound 8c, N-((R)-2-((S)-6-Fluorochroman-2-yl)-2-hydroxyethyl)thiophene-2-sulfonamide] | 91.30 ± 1.72 | 148.62 ± 1.85 | 21.6 ± 0.44 (≈ 60.4 µM) | 16.7 ± 0.7 (≈ 46.8 µM) | strong anti-inflammatory activity | 22.2 ± 0.83 (≈ 62.2 µM) | strong inhibition | 17.1 ± 0.47 (≈ 47.9 µM) | 40.4 ± 0.1 | 61.2 ± 0.72 | 22.2 ± 0.63 (≈ 62.1 µM) | 51.1 ± 0.62 | 70.07 ± 0.7 | 19.7 ± 0.62 (≈ 55 µM) | 0.60 ± 0.64 | 0.88 ± 0.31 | 1.11 ± 0.13 | 18.1 ± 0.46 (≈ 50.6 µM)
O=S(=O)(NC[C@@H](O)[C@@H]1CCc2cc(F)ccc2O1)c1cccc(C(F)(F)F)c1 [Compound 8e, N-((R)-2-((S)-6-Fluorochroman-2-yl)-2-hydroxyethyl)-3-(trifluoromethyl)benzenesulfonamide] | 76.45 ± 1.95 | 152.40 ± 1.57 | 19.7 ± 0.36 (≈ 46.9 µM) | 14.1 ± 0.55 (≈ 33.6 µM) | strong anti-inflammatory activity | 16.6 ± 0.52 (≈ 39.7 µM) | strong inhibition | 26.3 ± 0.28 (≈ 62.6 µM) | 35.55 ± 0.22 | 57.72 ± 0.36 | 26.7 ± 0.88 (≈ 63.7 µM) | 48.4 ± 0.84 | 71.55 ± 0.15 | 20.4 ± 0.62 (≈ 48.7 µM) | 0.68 ± 0.96 | 0.74 ± 0.29 | 1.19 ± 0.65 | 11.7 ± 0.35 (≈ 27.9 µM)

Reference: paper PMC8694313 (RSC Advances, 2021)
